Assay results taken from ChEMBL document CHEMBL3286319, “Hyafurones, hyapyrrolines, and hyapyrones: polyketides from Hyalangium minutum” (J Nat Prod, 2014).
In brackets after ≈: the same amount, converted by molar mass. Activity calls are given as the source filed them. The rule behind the calls is not given here.

How the values were obtained:
Pseudomonas aeruginosa = experiment: Antibacterial activity against Pseudomonas aeruginosa by serial dilution method; format: functional
Rhodotorula glutinis = experiment: Antifungal activity against Rhodotorula glutinis by serial dilution method; format: functional
Method in brief: (§1)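 MIC by 1:1 serial dilution in 96-well microtiter plates. Yeasts and fungi were grown in MYC medium (1.0% glucose, 1.0% phytone peptone, 50 mM HEPES, pH 7.0).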

[1] = system: Schizosaccharomyces pombe; experiment: Antifungal activity against Schizosaccharomyces pombe by serial dilution method; format: functional; method in brief: as §1
Nocardia = experiment: Antibacterial activity against Nocardia flava by serial dilution method; format: functional
Micrococcus luteus = experiment: Antibacterial activity against Micrococcus luteus by serial dilution method; format: functional
[2] = system: Chromobacterium violaceum; experiment: Antibacterial activity against Chromobacterium violaceum by serial dilution method; format: functional
Mucor hiemalis = experiment: Antifungal activity against Mucor hiemalis by serial dilution method; format: functional; method in brief: as §1
Staphylococcus aureus = experiment: Antibacterial activity against Staphylococcus aureus by serial dilution method; format: functional
Wickerhamomyces anomalus = experiment: Antifungal activity against Pichia anomala by serial dilution method; format: functional; conditions: Hansenula anomala; method in brief: as §1
Candida albicans = experiment: Antifungal activity against Candida albicans by serial dilution method; format: functional; method in brief: as §1
Escherichia coli = experiment: Antibacterial activity against Escherichia coli TolC by serial dilution method; format: functional
Mycolicibacterium phlei = experiment: Antibacterial activity against Mycobacterium phlei by serial dilution method; format: functional
L929 = experiment: Cytotoxicity against mouse L929 cells by MTT assay; format: cell-based
Leishmania donovani = experiment: Antiparasitic activity against Leishmania donovani axenic amastigotes; format: functional, organism-based
Plasmodium falciparum = experiment: Antiparasitic activity against Plasmodium falciparum K1; format: functional, organism-based
[3] = system: Trypanosoma brucei rhodesiense; experiment: Antiparasitic activity against Trypanosoma brucei rhodesiense; format: functional, organism-based
HUVEC = experiment: Cytotoxicity against HUVEC by MTT assay; format: cell-based; conditions: Homo sapiens
Trypanosoma cruzi = experiment: Antiparasitic activity against Trypanosoma cruzi; format: functional, organism-based

Structure (SMILES)	MIC (Pseudomonas aeruginosa) [µg/mL]	MIC (Rhodotorula glutinis) [µg/mL]	MIC [1] [µg/mL]	MIC (Nocardia; read-out: MIC) [µg/mL]	MIC (Micrococcus luteus) [µg/mL]	MIC [2] [µg/mL]	MIC (Mucor hiemalis) [µg/mL]	MIC (Staphylococcus aureus) [µg/mL]	MIC (Wickerhamomyces anomalus) [µg/mL]	MIC (Candida albicans) [µg/mL]	MIC (Escherichia coli) [µg/mL]	MIC (Mycolicibacterium phlei) [µg/mL]	MIC (Mucor hiemalis; read-out: MIC) [µg/mL]	MIC (Nocardia) [µg/mL]	IC50 (L929) [µM]	Activity (Leishmania donovani)	Activity (Plasmodium falciparum)	Activity [3]	IC50 (HUVEC) [µM]	Activity (Trypanosoma cruzi)
CC1=C(O)C(C)O/C(=C/CC(O)\C=C/C=C/C(C)=C/C=C/C(C)C(O)C(C)CCc2ccccc2)C1=O (stereo not given)	> 67	> 67	> 67		> 67	> 67		> 67	> 67	> 67	> 67	> 67	≤ 67	> 67						
CC(/C=C/CCCC/C=C/c1oc(=O)c(C)c(O)c1C)=C\C=C\C(C)C(O)C(C)CCc1ccccc1 (stereo not given)	> 67	> 67	> 67	16.6 (≈ 32.9 µM)	> 67	> 67		> 67	> 67	> 67	> 67	> 67	33.3 (≈ 66 µM)		22					
CC1=C(CC(O)CC(O)\C=C/C=C/C(C)=C/C=C/C(C)C(O)C(C)CCc2ccccc2)OC(C)(O)C1=O (stereo not given)	> 67	> 67	> 67		> 67	> 67	> 67	> 67	> 67	> 67	> 67	> 67		> 67		inactive	inactive	inactive	2.67	inactive
CC1=C(CC(O)CC(O)/C=C/C=C/C(C)=C/C=C/C(C)C(O)C(C)CCc2ccccc2)OC(C)(O)C1=O (stereo not given)	> 67	> 67	> 67		> 67	> 67	> 67	> 67	> 67	> 67	> 67	> 67		> 67						

More lines, main results first:

MIC (Pseudomonas aeruginosa) [µg/mL]	MIC (Rhodotorula glutinis) [µg/mL]	MIC [1] [µg/mL]	MIC (Nocardia; read-out: MIC) [µg/mL]	MIC (Micrococcus luteus) [µg/mL]	MIC [2] [µg/mL]	MIC (Mucor hiemalis) [µg/mL]	MIC (Staphylococcus aureus) [µg/mL]	MIC (Wickerhamomyces anomalus) [µg/mL]	MIC (Candida albicans) [µg/mL]	MIC (Escherichia coli) [µg/mL]	MIC (Mycolicibacterium phlei) [µg/mL]	MIC (Mucor hiemalis; read-out: MIC) [µg/mL]	MIC (Nocardia) [µg/mL]	Structure (SMILES)	IC50 (L929) [µM]	Activity (Leishmania donovani)	Activity (Plasmodium falciparum)	Activity [3]	IC50 (HUVEC) [µM]	Activity (Trypanosoma cruzi)
> 67	> 67	> 67	8.3 (≈ 16.4 µM)	> 67	> 67	> 67	> 67	> 67	> 67	> 67	> 67			CC1=C(/C=C/CC(O)\C=C/C=C/C(C)=C/C=C/C(C)C(O)C(C)CCc2ccccc2)OC(C)(O)C1=O (stereo not given)						
> 67	> 67	> 67	> 67	> 67	> 67		> 67	> 67	> 67	> 67	> 67	> 67		CC1=C(CC(O)CC(O)\C=C/C=C/C(C)=C/C=C/C(C)C(O)C(C)CCc2ccccc2)[N+](C)(CCO)C(C)(O)C1=O (stereo not given)						
> 67	> 67	> 67		> 67	> 67	> 67	> 67	> 67	> 67	> 67	> 67		> 67	CC1=C(CC(O)CC(O)\C=C/C=C/C(C)=C/C=C/C(C)C(O)C(C)CCc2ccccc2)N(CCO)C(C)(O)C1=O (stereo not given)						
